Measurements taken from paper PMC3656968 (Journal of medicinal chemistry, 2013).
Where two headings read alike, the source gives them in different places. Marks after values point to notes of the source that are not given here.

Tests used:
[1] = Relaxivity in HEPES buffer in the absence of HSA; format: physicochemical; conditions: 50 mM HEPES buffer pH 7.4, 37 °C
In short: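 Complex solid redissolved in 50 mM HEPES and filtered, with Gd concentration set by ICP-MS. Longitudinal relaxation (1/T1) measured at 0.47 and 1.41 T without HSA at 0.05-0.4 mM complex, in 50 mM HEPES pH 7.4 at 37 °C. r1 taken as slope of 1/T1 versus Gd concentration (mM). Error estimated at ±10% of value.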

[2] = biological target: T1, human serum albumin (HSA) (Homo sapiens, UniProt P02768); test: Relaxivity in the presence of 4.5% w/v HSA; conditions: 50 mM HEPES buffer pH 7.4, 37 °C
In short: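 Complex in 50 mM HEPES with 4.5% w/v HSA, pH 7.4, 37 °C, with Gd content quantified by ICP-MS. 1/T1 recorded at 0.47 and 1.41 T across several complex concentrations. Observed relaxivity is the slope of 1/T1 against Gd concentration (mM). Estimated error is ±10% of the measured value.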

[3] = biological target: T1, human serum albumin (HSA); test: Ultrafiltration assay of binding to HSA; conditions: for % bound to 4.5% HSA: 0.1 mM probe, 4.5% w/v HSA in 50 mM HEPES, ultrafiltration; for binding to HSA on average: average of the diastereoisomers Gd(6a) and Gd(6b), 0.1 mM, 4.5% w/v HSA
In short: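 Complex at a constant 0.1 mM (50 mM HEPES, concentration by ICP-MS) with 4.5% w/v HSA, ultrafiltered through a 5000 MW cutoff membrane. Compared against the filtrate of an HSA-free solution. Unbound and total Gd measured directly by ICP-MS, and binding given as percent bound to HSA. Error estimated at ±10%.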

[4] = biological target: T1, human serum albumin (HSA); conditions: cited from earlier work
[5] = biological target: T1, human serum albumin (HSA); test: T1 weighted MR image of samples with or without HSA; conditions: 0.1 mM compound, with or without 4.5 % w/v HSA
In short: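 Samples of 0.1 mM compound, with or without 4.5% w/v HSA, imaged side by side with a T1-weighted sequence (TR/TE/flip angle 25 ms/4.7 ms/70°). Signal intensity read for each sample.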

[6] = absence of HSA, cited from earlier work
[7] = biological target: T1, human serum albumin (HSA); conditions: 0.1 mM probe, 4.5% w/v HSA; cited from earlier work

T1 sequence (P02768 25-609): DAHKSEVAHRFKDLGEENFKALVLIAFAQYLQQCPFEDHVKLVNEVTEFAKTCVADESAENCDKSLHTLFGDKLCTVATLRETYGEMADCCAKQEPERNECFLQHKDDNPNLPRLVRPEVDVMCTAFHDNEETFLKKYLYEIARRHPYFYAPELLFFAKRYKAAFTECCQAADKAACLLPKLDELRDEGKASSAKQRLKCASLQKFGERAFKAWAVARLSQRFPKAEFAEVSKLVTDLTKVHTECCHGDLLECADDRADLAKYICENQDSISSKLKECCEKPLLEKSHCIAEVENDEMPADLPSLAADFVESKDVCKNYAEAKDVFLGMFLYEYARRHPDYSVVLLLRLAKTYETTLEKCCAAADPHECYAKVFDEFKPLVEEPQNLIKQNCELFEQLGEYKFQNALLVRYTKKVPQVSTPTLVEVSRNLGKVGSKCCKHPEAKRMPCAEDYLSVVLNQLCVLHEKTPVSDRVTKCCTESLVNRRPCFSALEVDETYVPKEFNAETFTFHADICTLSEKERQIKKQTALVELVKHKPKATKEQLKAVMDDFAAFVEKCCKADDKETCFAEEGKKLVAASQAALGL

signal / contrast in T1 weighted image with versus without HSA [5] | Structure (SMILES) | r1^free ([1]; 0.47T) | r1^free ([1]; 1.41T) | r1^obs 4.5% HSA ([2]; 0.47T) | r1^obs 4.5% HSA ([2]; 1.41T) | % bound to 4.5% HSA [3] | binding to HSA on average [3] | r1^obs 4.5% HSA ([4]; 0.47T) | r1^obs 4.5% HSA ([4]; 1.41T) | r1^free ([6]; 0.47T) | r1^free ([6]; 1.41T) | % bound to 4.5% HSA [7]
– | C[C@H](NC(=O)C(N)CN1CCN(CC(=O)O)CCN(CC(=O)O)CCN(CC(=O)O)CC1)c1ccccc1 (stereo partly drawn) [Gd(2), 2,2′,2″-(10-(2-amino-3-oxo-3-(((S)-1-phenylethyl)amino)propyl)-1,4,7,10-tetraazacyclododecane-1,4,7-triyl)triacetic acid] | 4.8 mM⁻¹ s⁻¹ | 3.9 mM⁻¹ s⁻¹ | 7.1 mM⁻¹ s⁻¹ | 5.9 mM⁻¹ s⁻¹ | 7% | – | – | – | – | – | –
– | COC(=O)CNC(=O)C(CN1CCN(CC(=O)O)CCN(CC(=O)O)CCN(CC(=O)O)CC1)NC(=O)C(N)Cc1cc(I)c(O)c(I)c1 (stereo not drawn) [Gd(5), 2,2′,2″-(10-(2-(2-amino-3-(4-hydroxy-3,5-diiodophenyl)propanamido)-3-((2-methoxy-2-oxoethyl)amino)-3-oxopropyl)-1,4,7,10-tetraazacy-clododecane-1,4,7-triyl)triacetic acid] | 6.9 mM⁻¹ s⁻¹ | 6.3 mM⁻¹ s⁻¹ | 20.9 mM⁻¹ s⁻¹ | 16.7 mM⁻¹ s⁻¹ | 25% | – | – | – | – | – | –
– | C[C@H](NC(=O)C(CN1CCN(CC(=O)O)CCN(CC(=O)O)CCN(CC(=O)O)CC1)NC(=O)C(N)Cc1cc(I)c(O)c(I)c1)c1ccccc1 (single isomer, unassigned) [Gd(6a)] | 7.1 mM⁻¹ s⁻¹ | 6.6 mM⁻¹ s⁻¹ | 18.5 mM⁻¹ s⁻¹ | 10.9 mM⁻¹ s⁻¹ | 34% | 37% | – | – | – | – | –
increased signal in presence of HSA | O=C([O-])CN(CCN(CC(=O)[O-])C[C@H](COP(=O)([O-])OC1CCC(c2ccccc2)(c2ccccc2)CC1)N(CC(=O)[O-])CC(=O)[O-])CC(=O)[O-].[Gd+3].[H+].[H+].[H+] [MS-325, gadofosveset] | – | – | – | – | – | – | 42 ^a mM^−1s^−1 | 23.8 ^a mM^−1s^−1 | 6.6 ^a mM^−1s^−1 | 5.5 ^a mM^−1s^−1 | 88% ^a
– | C[C@H](NC(=O)C(CN1CCN(CC(=O)O)CCN(CC(=O)O)CCN(CC(=O)O)CC1)NC(=O)C(N)Cc1cc(I)c(O)c(I)c1)c1ccccc1 (single isomer, unassigned) [Gd(6b)] | 6.8 mM⁻¹ s⁻¹ | 6.1 mM⁻¹ s⁻¹ | 18.4 mM⁻¹ s⁻¹ | 11.7 mM⁻¹ s⁻¹ | 39% | 37% | – | – | – | – | –
– | NC(Cc1cc(I)c(O)c(I)c1)C(=O)NC(CN1CCN(CC(=O)O)CCN(CC(=O)O)CCN(CC(=O)O)CC1)C(=O)O (stereo not drawn) [Gd(4), 2,2′,2″-(10-(2-(2-amino-3-(4-hydroxy-3,5-diiodophenyl)propanamido)-2-carboxyethyl)-1,4,7,10-tetraazacyclododecane-1,4,7-triyl)triacetic acid] | 6.1 mM⁻¹ s⁻¹ | 5.8 mM⁻¹ s⁻¹ | 23.7 mM⁻¹ s⁻¹ | 17.4 mM⁻¹ s⁻¹ | 20% | – | – | – | – | – | –
